Test results published in ChEMBL document CHEMBL3813631, “Design, synthesis, and pharmacological evaluation of JDTic analogs to examine the significance of replacement of the 3-hydroxyphenyl group with pyridine or thiophene bioisosteres” (Bioorg Med Chem, 2016).
Calls of active or inactive are those of the source. No cut-off for these calls is given here.

Assays:
[1] = system: CHO; test: Selectivity ratio of Ke for human delta opioid receptor expressed in CHO cell membrane to Ke for human kappa opioid receptor expressed in CHO cell membrane; format: cell-based
[2] = target: Delta-type opioid receptor (Homo sapiens) (UniProt P41143); test: Intrinsic activity at human delta opioid receptor expressed in CHO cell membrane assessed as increase in [35S]GTPgammaS binding at 10 uM after 1 hr by scintillation counting method; format: functional, cell membranes
Chain of Delta-type opioid receptor (Homo sapiens) (P41143 whole entry): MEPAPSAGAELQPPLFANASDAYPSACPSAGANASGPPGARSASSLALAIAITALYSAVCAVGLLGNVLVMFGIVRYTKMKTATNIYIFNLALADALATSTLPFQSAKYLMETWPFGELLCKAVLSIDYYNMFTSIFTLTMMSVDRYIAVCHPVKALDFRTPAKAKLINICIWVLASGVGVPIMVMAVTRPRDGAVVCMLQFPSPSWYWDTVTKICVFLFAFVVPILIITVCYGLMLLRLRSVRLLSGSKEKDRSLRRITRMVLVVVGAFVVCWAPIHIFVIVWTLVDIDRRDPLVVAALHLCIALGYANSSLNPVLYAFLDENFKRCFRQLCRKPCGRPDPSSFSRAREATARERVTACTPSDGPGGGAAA

[3] = target: Mu-type opioid receptor (Homo sapiens) (UniProt P35372); test: Intrinsic activity at human mu opioid receptor expressed in CHO cell membrane assessed as increase in [35S]GTPgammaS binding at 10 uM after 1 hr by scintillation counting method; format: functional, cell membranes
Chain of Mu-type opioid receptor (Homo sapiens) (P35372 whole entry): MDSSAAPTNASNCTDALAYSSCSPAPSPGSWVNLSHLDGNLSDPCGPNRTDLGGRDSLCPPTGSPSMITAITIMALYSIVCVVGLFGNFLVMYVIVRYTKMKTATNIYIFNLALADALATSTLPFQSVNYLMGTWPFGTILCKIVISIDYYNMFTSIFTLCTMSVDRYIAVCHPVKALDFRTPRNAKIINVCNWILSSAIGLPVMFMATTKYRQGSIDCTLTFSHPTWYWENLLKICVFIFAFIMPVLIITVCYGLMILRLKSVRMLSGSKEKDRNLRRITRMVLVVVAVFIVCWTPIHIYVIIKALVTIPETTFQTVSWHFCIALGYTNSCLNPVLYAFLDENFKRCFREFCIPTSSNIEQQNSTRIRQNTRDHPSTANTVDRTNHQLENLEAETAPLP

[4] = target: Mu-type opioid receptor (Homo sapiens) (UniProt P35372); test: Antagonist activity at human mu opioid receptor expressed in CHO cell membrane assessed as inhibition of DAMGO-induced [35S]GTPgammaS binding after 1 hr by scintillation counting method; format: functional, cell membranes
How it was run: (§1)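 Antagonist Ke values were obtained from [35S]GTPγS binding at each opioid receptor. Each value is the mean ± SEM of at least three independent experiments, and each experiment was run in duplicate.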

[5] = system: CHO; test: Selectivity ratio of Ke for human mu opioid receptor expressed in CHO cell membrane to Ke for human kappa opioid receptor expressed in CHO cell membrane; format: cell-based
[6] = target: Kappa-type opioid receptor (Homo sapiens) (UniProt P41145); test: Antagonist activity at human kappa opioid receptor expressed in CHO cell membrane assessed as inhibition of U69,593-induced [35S]GTPgammaS binding after 1 hr by scintillation counting method; format: functional, cell membranes; how it was run: as §1
Chain of Kappa-type opioid receptor (Homo sapiens) (P41145 whole entry): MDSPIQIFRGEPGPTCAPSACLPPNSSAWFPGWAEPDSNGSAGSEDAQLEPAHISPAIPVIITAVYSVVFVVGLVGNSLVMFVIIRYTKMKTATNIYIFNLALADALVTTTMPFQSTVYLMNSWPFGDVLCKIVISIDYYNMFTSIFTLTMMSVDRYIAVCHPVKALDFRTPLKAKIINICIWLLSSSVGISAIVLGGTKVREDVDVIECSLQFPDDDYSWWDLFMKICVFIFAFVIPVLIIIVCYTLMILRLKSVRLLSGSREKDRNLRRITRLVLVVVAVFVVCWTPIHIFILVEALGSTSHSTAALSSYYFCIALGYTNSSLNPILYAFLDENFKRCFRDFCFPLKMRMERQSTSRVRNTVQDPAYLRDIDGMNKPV

[7] = target: Delta-type opioid receptor (Homo sapiens) (UniProt P41143); test: Antagonist activity at human delta opioid receptor expressed in CHO cell membrane assessed as inhibition of DPDPE-induced [35S]GTPgammaS binding after 1 hr by scintillation counting method; format: functional, cell membranes; how it was run: as §1
[8] = target: Kappa-type opioid receptor (Homo sapiens) (UniProt P41145); test: Intrinsic activity at human kappa opioid receptor expressed in CHO cell membrane assessed as increase in [35S]GTPgammaS binding at 10 uM after 1 hr by scintillation counting method; format: functional, cell membranes

SMILES | Intrinsic activity [2] | Intrinsic activity [3] | Ke [4] [nM] | Ke [6] [nM] | Ke [7] [nM] | Intrinsic activity [8] | Ratio Ke [1] | Ratio Ke [5]
CC(C)[C@@H](CN1CCC(C)(c2cccnc2)CC1)NC(=O)[C@H]1Cc2ccc(O)cc2CN1 | inactive | inactive |  | 0.18 |  | inactive | > 16700 | 273
CC(C)[C@@H](CN1CCC(c2ccccc2)CC1)NC(=O)[C@H]1Cc2ccc(O)cc2CN1 |  |  |  |  |  |  | 5510 | 77
CC(C)[C@@H](CN1CCC(C)(c2ccncc2)CC1)NC(=O)[C@H]1Cc2ccc(O)cc2CN1 | inactive | inactive |  | 1.75 |  | inactive | 1430 | 88

Now from value to molecule, other results behind:

Intrinsic activity [2] | Intrinsic activity [3] | Ke [4] [nM] | Ke [6] [nM] | Ke [7] [nM] | Intrinsic activity [8] | SMILES | Ratio Ke [1] | Ratio Ke [5]
inactive | inactive | 3.93 | 0.12 | 118 | inactive | CC(C)[C@@H](CN1CCC(c2ccsc2)CC1)NC(=O)[C@H]1Cc2ccc(O)cc2CN1 | 983 | 33
inactive | inactive |  | 0.51 |  | inactive | CC(C)[C@@H](CN1CCC(c2cccnc2)CC1)NC(=O)[C@H]1Cc2ccc(O)cc2CN1 | 2240 | 89
inactive | inactive |  | 0.51 |  | inactive | CC(C)[C@@H](CN1CCC(c2ccncc2)CC1)NC(=O)[C@H]1Cc2ccc(O)cc2CN1 | 1350 | 112
inactive | inactive |  | 0.43 |  | inactive | CC(C)[C@@H](CN1CCC(c2ccccn2)CC1)NC(=O)[C@H]1Cc2ccc(O)cc2CN1 | 1370 | 33
